Published values collected from several papers.
Each line is one published result; the experiments were not run side by side.
Target: Testis-specific serine/threonine-protein kinase 1 (TSSK1B, Homo sapiens, UniProt Q9BXA7)
Sequence (Q9BXA7 1-367, as in one of the studies): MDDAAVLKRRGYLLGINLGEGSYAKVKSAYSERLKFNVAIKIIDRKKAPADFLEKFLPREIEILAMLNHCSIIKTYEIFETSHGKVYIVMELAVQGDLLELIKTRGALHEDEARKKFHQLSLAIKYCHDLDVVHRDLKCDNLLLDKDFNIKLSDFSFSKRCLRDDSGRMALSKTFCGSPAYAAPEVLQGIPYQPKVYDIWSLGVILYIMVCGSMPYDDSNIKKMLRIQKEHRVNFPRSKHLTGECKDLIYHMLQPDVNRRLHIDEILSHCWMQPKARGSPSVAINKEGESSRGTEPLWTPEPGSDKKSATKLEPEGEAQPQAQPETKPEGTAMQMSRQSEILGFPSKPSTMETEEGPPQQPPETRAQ

Compound | assay | conditions | remaining binding [%]
CCC(=N\O)/C(C)=C/c1ccc(F)cc1 | cell-free assay, competition with immobilised ligand | 1 µM | 82
CCN1CCN(Cc2ccc(C(=O)Nc3ccc(C)c(Oc4ccc5c(c4)CC(=O)N5)c3)cc2C(F)(F)F)CC1 | binding, competition with immobilised ligand | 1 µM | 93
O=C(N1CCS(=O)(=O)CC1)N1C[C@H](c2ccc(OC(F)(F)F)cc2)C[C@H](c2nc(C3CC3)no2)C1 | cell-free assay, competition with immobilised ligand | 1 µM | 95
F[C@@H]1CCN(c2nccc(-c3cnn4ncccc34)n2)C1 | binding | 1 µM | 100
O=C(O)[C@@H]1[C@@H](Cn2nnc3ccccc3c2=O)CC[C@H]1C(=O)c1ccc(OCCC2CCOCC2)cc1 | cell-free assay, competition with immobilised ligand | 1 µM | 100
COc1ncc2cc3ccccc3nc2c1C#N | cell-free assay, competition with immobilised ligand | 5 µM | 97
Cn1cc(Cl)c2c(Oc3c(F)cc(Nc4cc(Cl)nc(N)n4)cc3F)ccnc21 | cell-free assay, competition with immobilised ligand | 0.1 µM | 100
CN(C)c1ncc(F)c(-c2cnn3ncccc23)n1 | binding | 1 µM | 100
CC(C)CC(=O)N1CCc2nc(-c3ccc(Br)cc3)nc(N(C)Cc3ccccc3)c2C1 | cell-free assay, competition with immobilised ligand | 0.1 µM | 99
FC(F)(F)Oc1cccc(-c2cnc3ccc(-c4ccncc4)nn23)c1 | binding, competition with immobilised ligand | 5 µM | 83
C[C@@H](c1ccc(-n2cnc3c(N)ncnc32)cc1)N1CCc2nn(C)c(Cc3ccccc3)c2C1=O | binding, competition with immobilised ligand | 0.1 µM | 100
COc1ccc2c(c1)O[C@H](c1ccc(OC)c(OC)c1)C[C@@H]2NC(=O)C1(c2ccc3c(c2)OC(F)(F)O3)CC1 | cell-free assay, competition with immobilised ligand | 1 µM | 100
C[C@@H]1CCN(c2nccc(-c3cnn4ncccc34)n2)C1 | binding | 1 µM | 100
CSc1cccnc1N1CCN(Cc2nc3ccccc3[nH]2)CC1 | cell-free assay, competition with immobilised ligand | 1 µM | 100
O=C(NCC1CCOCC1)c1n[nH]cc1NC(=O)c1c(F)cccc1F | binding, competition with immobilised ligand | 1 µM | 97
CN(C)c1nccc(-c2cnc3ncccn23)n1 | binding | 1 µM | 100
O=C(NCCCN1CCOCC1)c1ccc(Nc2nccc(-c3cc4ccccc4s3)n2)cc1 | binding, competition with immobilised ligand | 1 µM | 93
CC1CCCN1c1nccc(-c2cnn3ncccc23)n1 (stereo not shown) | binding | 1 µM | 100
C[C@@H]1CN(c2ccc3ncc(-c4ccc5[nH]nc(C6CC6)c5c4)n3n2)C[C@H](C)O1 | binding, competition with immobilised ligand | 0.5 µM | 100
COc1ccnn2ncc(-c3ccnc(N(C)C)n3)c12 | binding | 1 µM | 100
O=C(c1ccc(Nc2ncc(Cl)c(-c3cc4ccccc4s3)n2)cc1)N1CCC(N2CCCC2)CC1 | binding, competition with immobilised ligand | 1 µM | 85
N[C@H]1CCN(c2nccc(-c3cnn4ncccc34)n2)C1 | binding | 1 µM | 100
O=C(c1ccc(Nc2nccc(-c3cc4ccccc4s3)n2)cc1)N1CCC(N2CCCC2)CC1 | binding, competition with immobilised ligand | 1 µM | 100
Cc1noc([C@H]2C[C@@H](c3ccc(C(F)(F)F)cc3)CN(C(=O)N3CCS(=O)(=O)C3)C2)n1 | cell-free assay, competition with immobilised ligand | 1 µM | 100
CNC(=O)[C@@H]1CC[C@@H](n2c(-c3ccc4cnccc4c3)nc3ccc(C(=O)NCc4cccc(C(N)=O)c4)cc32)C1 | binding, competition with immobilised ligand | 1 µM | 93
